Laboratory results taken from publication PMC11729038 (Bioorganic & medicinal chemistry letters, 2024).
One block for each compound: values may come before it.

Legend:
[1] = Reaction of electrophiles with CoASH, adduct formation monitored by LC-MS; type: physicochemical; conditions: for kforward, reaction with CoASH: 25 °C, pH 7.5 phosphate buffer, 2 mM each of CoASH and electrophile, 1 mM TCEP, 5% MeOH, same with and without 1.2 μM AANAT
Summary of the method: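 Uncatalyzed electrophile–CoASH reactions contained 5% MeOH for electrophile dissolution. CoASH adduct formation was followed over time by LC-MS. Rate constants came from global kinetic fitting of product accumulation. Upper and lower bounds were set within a 0.83 relative error threshold.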

AANAT = AANAT (Ovis aries, UniProt Q29495); test: AANAT enzymatic; type: biochemical, Ovis aries (sheep); conditions: for Inhibition of AANAT at 10 μM test compound concentration: sheep AANAT; for Fold less potent than 1 (AANAT IC50): relative to compound 1
[2] = cited from earlier work
melatonin receptors = conditions: cited from earlier work
sheep AANAT enzyme = conditions: truncated bisubstrate inhibitor versus 2; cited from earlier work
human AANAT enzyme = conditions: cited from earlier work

Chain of AANAT (Q29495 whole entry): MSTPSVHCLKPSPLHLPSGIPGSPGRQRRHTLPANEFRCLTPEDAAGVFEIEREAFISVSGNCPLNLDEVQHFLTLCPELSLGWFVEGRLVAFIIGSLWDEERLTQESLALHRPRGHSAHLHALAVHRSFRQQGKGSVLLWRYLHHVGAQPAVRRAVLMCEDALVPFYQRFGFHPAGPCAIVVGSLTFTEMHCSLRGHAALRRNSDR

Inhibition of AANAT at 10 μM test compound concentration (AANAT): inactive
Structure (SMILES): C=CC(=O)NCCc1c[nH]c2ccccc12 [Compound 11]
kforward, reaction with CoASH [1]: 0.000146 M⁻¹ s⁻¹

Structure (SMILES): C=CC(=O)NCc1c[nH]c2ccccc12 [Compound 10]
kforward, reaction with CoASH [1]: 0.00026 M⁻¹ s⁻¹
Reaction rate with CoASH at pH 6.8 relative to pH 7.5 ([1]; pH 6.8, in the presence of enzyme): several times slower than at pH 7.5

Inhibition of AANAT at 10 μM test compound concentration (AANAT): inactive
Structure (SMILES): C=CS(=O)(=O)NCCc1c[nH]c2ccccc12 [Compound 13]
kforward, reaction with CoASH [1]: 0.00183 M⁻¹ s⁻¹

Fold less potent than 1 (AANAT IC50) (AANAT): 6 X
Structure (SMILES): O=C(CBr)NCc1c[nH]c2ccccc12 [Compound 8]

Structure (SMILES): CC(C)(CO[P@@](=O)(O)O[P@@](=O)(O)OC[C@H]1O[C@@H](n2cnc3c(N)ncnc32)[C@H](O)[C@@H]1OP(=O)(O)O)[C@@H](O)C(=O)NCCC(=O)NCCSCC(=O)NCCc1c[nH]c2ccccc12 [Compound 2]
Cell permeability [2]: poor cell permeability

Fold less potent than 1 (AANAT IC50) (AANAT): 6 X
Structure (SMILES): O=C(CBr)NCCCc1c[nH]c2ccccc12 [Compound 9]

Structure (SMILES): O=C(CBr)NCCc1csc2ccc(O)cc12 [Compound 6]
Selectivity against melatonin receptors (melatonin receptors): lack selectivity

Inhibition of AANAT at 10 μM test compound concentration (AANAT): inactive
Structure (SMILES): C=CS(=O)(=O)NCc1c[nH]c2ccccc12 [Compound 12]
kforward, reaction with CoASH [1]: 0.00435 M⁻¹ s⁻¹

Structure (SMILES): O=C(CBr)NCCc1c[nH]c2ccccc12 [Compound 1, bromoacetyltryptamine, reference compound]
Selectivity against melatonin receptors (melatonin receptors): lack selectivity
Second order rate constant, reaction with CoASH ([1]; pH 6.8, absence of AANAT): 0.0218 M⁻¹ s⁻¹
Effect of AANAT on rate of reaction with CoASH ([1]; pH 7.5): the same in the presence and absence of AANAT

Structure (SMILES): CC(C)(COP(=O)(O)OP(=O)(O)OC[C@H]1O[C@@H](n2cnc3c(N)ncnc32)[C@H](O)[C@@H]1OP(=O)(O)O)[C@@H](O)C(=O)NCCC(=O)NCCSC(=O)NCCc1c[nH]c2ccccc12 [Compound 3a]
Fold less potent than 2 (reported) (sheep AANAT enzyme): 4 X

Structure (SMILES): C=CC(=O)NCCc1csc2ccc(OC)cc12 [Compound 7]
Fold less potent than bromoacetyl analog 5 (reported IC50) (human AANAT enzyme): 40 X
